{
  "source": "ChEMBL document CHEMBL1158046",
  "about": "“Photoactivated insecticidal thiophene derivatives from Xanthopappus subacaulis” (2006)",
  "data": [
    {"tested_on": "Aedes albopictus", "experiment": "Insecticidal activity against Asian tiger mosquito fourth-instar larvae after 24 hrs in dark", "format": "functional", "settings": "not given", "in_short": "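Aedes albopictus fourth-instar larvae from a laboratory colony; samples dissolved and serially diluted in acetone, 0.4 mL added to 20 mL dechlorinated water with 30 larvae; held in the dark throughout the trial; mortality read at 24 h, three replications per concentration; LC50 (concentration causing 50% mortality) determined.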", "units": {"LC50": "µg/mL"}, "values": [
      {"smiles": "C/C=C/C#CC#Cc1ccc(CO)s1", "LC50": "> 10"},
      {"smiles": "C/C=C/C#CC#Cc1ccc(C(O)CCl)s1", "note": "(racemic) [XANTHOPAPPIN B]", "LC50": 5.1},
      {"smiles": "C/C=C/C#CC#Cc1cccs1", "note": "[XANTHOPAPPIN A]", "LC50": "> 10"},
      {"smiles": "C/C=C/C#CC#Cc1ccc(C(COC(C)=O)OC(C)=O)s1", "note": "(racemic)", "LC50": "> 10"},
      {"smiles": "C/C=C/C#CC#Cc1ccc(C(=O)C(O)(CC(C)=O)c2ccc(C#CC#C/C=C/C)s2)s1", "note": "(racemic) [XANTHOPAPPIN C]", "LC50": "> 10"},
      {"smiles": "C/C=C/C#CC#Cc1ccc(C(O)CO)s1", "note": "(racemic)", "LC50": "> 10"}
    ]},
    {"tested_on": "Aedes albopictus", "experiment": "Insecticidal activity against Asian tiger mosquito fourth-instar larvae irradiated with 2074 uW/cm'2 UV light for 1.5 hrs", "format": "functional", "settings": "light or radiation study", "in_short": "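Aedes albopictus fourth-instar larvae from a laboratory colony; acetone-diluted samples (0.4 mL) added to 20 mL dechlorinated water with 30 larvae; 3 h dark incubation, then 1.5 h UV irradiation (300-400 nm, max 365 nm), then 24 h in darkness; mortality from three replications per concentration; LC50 (concentration causing 50% mortality) determined.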", "units": {"LC50": "µg/mL"}, "values": [
      {"smiles": "C/C=C/C#CC#Cc1ccc(CO)s1", "LC50": 0.3},
      {"smiles": "C/C=C/C#CC#Cc1ccc(C(O)CCl)s1", "note": "(racemic) [XANTHOPAPPIN B]", "LC50": 0.53},
      {"smiles": "C/C=C/C#CC#Cc1cccs1", "note": "[XANTHOPAPPIN A]", "LC50": 0.71},
      {"smiles": "C/C=C/C#CC#Cc1ccc(C(COC(C)=O)OC(C)=O)s1", "note": "(racemic)", "LC50": 0.66},
      {"smiles": "C/C=C/C#CC#Cc1ccc(C(=O)C(O)(CC(C)=O)c2ccc(C#CC#C/C=C/C)s2)s1", "note": "(racemic) [XANTHOPAPPIN C]", "LC50": 0.95},
      {"smiles": "C/C=C/C#CC#Cc1ccc(C(O)CO)s1", "note": "(racemic)", "LC50": 4.2}
    ]}
  ]
}
